Measured values as given in ChEMBL document CHEMBL3616442, “Unconventional Knoevenagel-type indoles: Synthesis and cell-based studies for the identification of pro-apoptotic agents” (Eur J Med Chem, 2015).

Tests used:
MCF7 [1] = experiment: Induction of apoptosis in human MCF7 cells by propidium iodide staining based flow cytometric analysis; type: functional
Summary of the method: (§1)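 After treatment, cells harvested, fixed in ice-cold 70% ethanol at 4 °C, stained 30 min at 37 °C in the dark with 100 µg/mL propidium iodide plus 10 µg/mL RNase A; 10,000 gated cells analysed at 488 nm with debris excluded; apoptosis followed over time; mean ± S.E.M. of three independent experiments run in triplicate.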

[2] = Cytotoxicity against human CRL7065 cells after 96 hrs by MTT assay; type: cell-based; conditions: CRL-7065, 96 h
Summary of the method: (§2)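 ATCC cell lines, mycoplasma-free by Hoechst staining. Haematological lines in RPMI-1640, solid-tumour and normal fibroblast lines in their own media, all with 10% FCS and antibiotics, at 37 °C in 5% CO₂. Compounds added as serial dilutions from a 100 mM DMSO stock diluted in medium. Viability by MTT after 96 h at 37 °C. Mean ± SD of three independent determinations.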

CCRF-CEM = experiment: Cytotoxicity against human CCRF-CEM cells after 96 hrs by MTT assay; type: functional, cell-based; summary of the method: as §2
SK-MEL-28 = experiment: Cytotoxicity against human SK-MEL-28 cells after 96 hrs by MTT assay; type: functional, cell-based; conditions: SK-MEL-28, 96 h; summary of the method: as §2
K562 [3] = experiment: Induction of apoptosis in human K562 cells by propidium iodide staining based flow cytometric analysis; type: functional; conditions: TDE = time-dependent effect; summary of the method: as §1
DU-145 = experiment: Cytotoxicity against human DU145 cells after 96 hrs by MTT assay; type: functional, cell-based; conditions: DU-145, 96 h; summary of the method: as §2
[4] = Cytotoxicity against human SKMES1 cells after 96 hrs by MTT assay; type: functional, cell-based; conditions: SK-MES-1, 96 h; summary of the method: as §2
CCRF-SB = experiment: Cytotoxicity against human CCRF-SB cells after 96 hrs by MTT assay; type: functional, cell-based; summary of the method: as §2
HL-60 [5] = experiment: Induction of apoptosis in human HL60 cells by propidium iodide staining based flow cytometric analysis; type: functional; summary of the method: as §1
MT4 = experiment: Antiproliferative activity against human MT4 cells after 96 hrs by MTT assay; type: functional, cell-based; conditions: MT4, 96 h
Summary of the method: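 Exponentially growing MT-4 cells (CD4+ human T-cells carrying integrated HTLV-1 genome), seeded at 1×10^5 cells/mL in RPMI-1640 with 10% FCS and antibiotics. Serial dilutions of compound (DMSO stock 100 mM, diluted in medium), 37 °C, 5% CO₂, 96 h. Viability read by MTT. 50% inhibition versus untreated controls by linear regression. Mean ± SD of three independent determinations.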

HepG2 = experiment: Cytotoxicity against human HepG2 cells after 96 hrs by MTT assay; type: functional, cell-based; conditions: HepG2, 96 h; summary of the method: as §2
HL-60 [6] = experiment: Antiproliferative activity against human HL60 cells after 3 days incubation by alamar blue method; type: functional
Summary of the method: (§3)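 HL-60 and K562 grown in RPMI 1640, MCF-7 in DMEM, each with 10% FCS, penicillin G and streptomycin. Seeded at 4x10⁴ (HL-60, K562) or 2x10⁴ (MCF-7) cells per well with serial compound dilutions, incubated 3 days at 37 °C. Alamar blue added for 3 h at 37 °C in the dark, fluorescence read at ex 544/em 590 nm. IC50 versus untreated controls by linear regression.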

MCF7 [7] = experiment: Antiproliferative activity against human MCF7 cells after 3 days incubation by alamar blue method; type: functional; summary of the method: as §3
WIL2-NS = experiment: Cytotoxicity against human WIL2-NS cells after 96 hrs by MTT assay; type: functional, cell-based; summary of the method: as §2
MRC5 = experiment: Cytotoxicity against human MRC5 cells after 96 hrs by MTT assay; type: cell-based; conditions: MRC5, 96 h; summary of the method: as §2
K562 [8] = experiment: Antiproliferative activity against human K562 cells after 3 days incubation by alamar blue method; type: functional; summary of the method: as §3
MCF7 [9] = experiment: Cytotoxicity against human MCF7 cells after 96 hrs by MTT assay; type: functional, cell-based; conditions: MCF7, 96 h; summary of the method: as §2

In the case of `N#C/C(=C\c1c(-c2ccccc2)[nH]c2ccccc12)C(=O)c1cccs1`, the Activity (MCF7 [1]) is reported as 34.1%, the Activity (MCF7 [1]; TDE = time-dependent effect) is reported as “tde” and the EC50 [2] is reported as 45 µM. The EC50 (CCRF-CEM) was 1.2 µM, the EC50 (SK-MEL-28) was 28 µM and the Activity (K562 [3]) was “tde”. It also gave an EC50 (DU-145) of 11 µM, an EC50 [4] of 4 µM and an EC50 (CCRF-SB) of 0.6 µM. The Activity (HL-60 [5]) was 61.3%, the Activity (HL-60 [5]; TDE = time-dependent effect) was “tde” and the EC50 (MT4) was 0.4 µM. The EC50 (HepG2) was 25 µM, the Activity (HL-60 [6]) was “Dose-dependent effect” and the GI50 (HL-60 [6]; HL-60, 72 h) was 2.11 µM. For the same compound, the Activity (MCF7 [7]) was “Dose-dependent effect”, the GI50 (MCF7 [7]; MCF7, 72 h) was over 10 µM and the EC50 (WIL2-NS) was 6.4 µM. For the same compound, the EC50 (MRC5) was 20 µM, the Activity (K562 [8]) was “Dose-dependent effect” and the GI50 (K562 [8]; K562, 72 h) was over 10 µM. The EC50 (MCF7 [9]) was 29 µM.
